Source: ChEMBL document CHEMBL4477178, “Biflorin, Isolated from the Flower Buds of Syzygium aromaticum L., Suppresses LPS-Induced Inflammatory Mediators via STAT1 Inactivation in Macrophages and Protects Mice from Endotoxin Shock” (J Nat Prod, 2016)
pIC50: −log10 of the molar value. Calls of active or inactive are those of the source. The calls are words filed in the database; no cut-off is given here.

How the values were obtained:
Mus musculus [1] = assay: Protection against LPS-induced mortality in C57BL/6 mouse assessed as lethality level at 5 to 10 mg/kg, ip pretreated for 1 hr followed by LPS challenge measured every 12 hrs for 96 hrs post challenge; format: functional
In short: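 Male C57BL/6 mice (6 weeks) given compound i.p. (5 or 10 mg/kg) or vehicle 1 h before i.p. LPS (Salmonella enterica, 25 mg/kg). Water only for 12 h beforehand. Survival checked every 12 h for 96 h; n = 5 per group.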

RAW264.7 [2] = assay: Antiinflammatory activity in mouse RAW264.7 cells assessed as inhibition of LPS-induced iNOS promoter activity at 60 uM preincubated for 1 hr followed by LPS challenge for 6 to 12 hrs by reporter gene assay; format: functional, cell-based
In short: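 RAW 264.7 transiently cotransfected with promoter-luciferase construct (pGL3-iNOS, pGL3-COX-2 or pTNF-α-luc) plus phRL-TK internal control; 6 h after transfection pretreated 1 h with 60 μM, then LPS 10 ng/mL for 6 or 12 h. Cells washed in cold PBS, lysed, luciferase read. Mean ± SD, three independent experiments.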

RAW264.7 [3] = assay: Cytotoxicity against mouse RAW264.7 cells assessed as decrease in cell viability after 24 hrs by MTT assay; format: cell-based; details: RAW264.7, 24 h
In short: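 RAW 264.7 cells seeded at 1 × 10^5 cells/mL in DMEM with 10% FBS and incubated overnight. Exposed to compound (0−400 μM) for 24 h, with or without LPS. MTT added for 4 h at 37 °C, formazan dissolved in DMSO, absorbance read at 540 nm; IC50 derived.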

Peritoneal macrophage = assay: Antiinflammatory activity in C57BL/6 mouse peritoneal macrophages assessed as inhibition of LPS-induced IL-6 production at 60 uM preincubated for 1 hr followed by LPS challenge for 48 hrs by ELISA method; format: functional; details: C57BL/6, Peritoneal macrophage
RAW264.7 [4] = assay: Antiinflammatory activity in mouse RAW264.7 cells assessed as inhibition of LPS-induced IL-6 production at 60 uM preincubated for 1 hr followed by LPS challenge for 24 hrs by ELISA method; format: functional
In short: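 RAW 264.7 cells in DMEM with 10% FBS, plated at 2 × 10^5 cells/mL and incubated overnight. Pretreated with compound (15, 30 or 60 μM) for 1 h, then LPS 10 ng/mL for 24 h. PGE2 measured by competitive colorimetric ELISA, TNF-α and IL-6 by ELISA, in diluted medium. NS-398 3 μM as positive control for PGE2. Mean ± SD, three independent experiments; IC50 given for PGE2.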

Mus musculus [5] = assay: In vivo inhibition of LPS-induced STAT1 phosphorylation at S727 in C57BL/6 mouse liver at 10 mg/kg, ip pretreated for 1 hr followed by LPS challenge for 6 hrs by Western blot analysis; format: functional, organism-based
In short: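 Male C57BL/6 mice given 10 mg/kg i.p. or vehicle 1 h before LPS (Salmonella enterica, 25 mg/kg i.p.); liver collected 6 h after LPS, frozen at −80 °C. Liver mRNA by SYBR qRT-PCR normalized to β-actin; protein by Western blot for p-STAT1 (Y701, S727). Eight mice per group; mean ± SD.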

Cc1cc(=O)c2c(O)c([C@@H]3O[C@H](CO)[C@@H](O)[C@H](O)[C@H]3O)c(O)cc2o1 [BIFLORIN]
mortality (Mus musculus [1]): 40 - 60%
inhibition (RAW264.7 [2]): Active
pIC50 (RAW264.7 [3]): 3.85
inhibition at 60 µM (Peritoneal macrophage): 61.1%
inhibition at 60 µM (RAW264.7 [4]): 51.3%
inhibition (Mus musculus [5]): Active
